{"source": "paper PMC2680181", "about": "(Journal of medicinal chemistry, 2009)"}
{"system": "MIF tautomerase", "assay": "not given", "conditions": "covalent inhibitor; cited from earlier work", "units": {"tautomerase inhibitor potency": "µM"}}
{"smiles": "CC(=O)N=C1C=CC(=O)C=C1", "note": "[NAPQI, N-acetyl-p-benzoquinone]", "tautomerase inhibitor potency": 40}
{"target": "T1, MIF tautomerase activity (rhMIF) (Homo sapiens, UniProt P14174)", "T1 sequence (P14174 2-115 limits assumed)": "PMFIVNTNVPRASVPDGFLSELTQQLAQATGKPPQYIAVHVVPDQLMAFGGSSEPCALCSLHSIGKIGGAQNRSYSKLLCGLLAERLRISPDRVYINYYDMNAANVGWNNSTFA", "assay": "Michaelis-Menten analysis of MIF tautomerase with 4-HPP as substrate", "type": "biochemical", "conditions": "Lineweaver-Burk plots, Vmax unchanged"}
{"smiles": "O=C(c1cc2ccccc2o1)N1CCc2ccccc21", "note": "[Compound 23]", "mode of tautomerase inhibition": "competitive inhibition"}
{"smiles": "Cc1ccc2oc(=O)n(Cc3ccccc3)c2c1", "note": "[Compound 24]", "mode of tautomerase inhibition": "competitive inhibition"}
{"target": "T2, human MIF binding to its receptor, CD74 (Homo sapiens, UniProt P14174)", "T2 sequence (P14174 2-115 limits assumed)": "T1 sequence (P14174 2-115 limits assumed)", "assay": "MIF-CD74 binding assay", "conditions": "NA = measured, but not active"}
{"smiles": "O=c1oc2c(O)c(O)ccc2cc1-c1nc2ccccc2s1", "note": "[Compound 11]", "IC50 (µM) MIF-CD74 binding assay": "inactive"}
{"smiles": "O=C(O)c1cc(-n2cnnn2)ccc1O", "note": "[Compound 15]", "IC50 (µM) MIF-CD74 binding assay": "very weak MIF-CD74 antagonists"}
{"smiles": "O=C(O)c1cc(-n2cnnc2)ccc1Cl", "note": "[Compound 16]", "IC50 (µM) MIF-CD74 binding assay": "very weak MIF-CD74 antagonists"}
{"smiles": "CC(=O)Nc1cccc2ccc(-c3cnc4ccccc4c3)nc12", "note": "[Compound 28]", "IC50 (µM) MIF-CD74 binding assay": "inactive"}
{"smiles": "O=c1c2ccc(F)cc2sn1-c1ccc(Cl)cc1", "note": "[Compound 32]", "IC50 (µM) MIF-CD74 binding assay": "inactive"}
{"target": "T1, MIF tautomerase activity (rhMIF)", "assay": "4-HPP tautomerase assay", "type": "biochemical", "conditions": "max inhibition printed in place of IC50", "method_in_brief": "(§1)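 Recombinant human MIF (purified) was pre-incubated with test compound. 4-HPP was dissolved in 50 mM ammonium acetate, pH 6.0, equilibrated to room temperature and stored at 4 °C. At 25 °C, 4-HPP was added to a cuvette of 0.435 M boric acid, pH 6.2, plus the enzyme–compound mix. A305 increase was read over 30–90 s, in triplicate. Compounds spanned a 5000-fold concentration range.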"}
{"smiles": "Oc1ccc(/C=C/c2ccc3cccc(O)c3n2)cc1", "note": "[Compound 26]", "maximal inhibition in 4-HPP tautomerase assay": "max 40%"}
{"smiles": "Oc1ccc2c(c1)oc1ccccc12", "note": "[Compound 29]", "maximal inhibition in 4-HPP tautomerase assay": "max 38%"}
{"smiles": "O=C(O)c1cccc(-c2cc[nH]n2)c1", "note": "[Compound 33]", "maximal inhibition in 4-HPP tautomerase assay": "max 30%"}
{"target": "T1, MIF tautomerase activity (rhMIF)", "assay": "4-HPP tautomerase assay", "type": "biochemical", "conditions": "substrate 4-HPP; NA = measured, but not active", "method_in_brief": "as §1"}
{"smiles": "COC(=O)C[C@H]1CC(c2ccc(O)cc2)=NO1", "note": "(racemic) [Compound 9, (S,R)-3-(4-hydroxyphenyl)-4,5-dihydro-5-isoxazole acetic acid methyl ester, reference compound]", "IC50 (µM) 4-HPP tautomerase assay": "inactive"}
{"smiles": "CC(=O)Oc1ccc2nc(-c3cc4ccccc4o3)oc(=O)c2c1", "note": "[Compound 17]", "IC50 (µM) 4-HPP tautomerase assay": "weak tautomerase inhibitors"}
{"smiles": "Oc1c(C(Nc2cccc(F)c2)c2ccccn2)ccc2cccnc12", "note": "(stereo not drawn) [Compound 18]", "IC50 (µM) 4-HPP tautomerase assay": "weak tautomerase inhibitors"}
{"smiles": "Oc1ccc(/C=C/c2ccc3cccc(O)c3n2)cc1", "note": "[Compound 26]", "IC50 (µM) 4-HPP tautomerase assay": "weak tautomerase inhibitors"}
